1 compound from ChEMBL document CHEMBL1140873, “Interaction between double helix DNA fragments and a new topopyrone acting as human topoisomerase I poison” (Bioorg Med Chem, 2009) can be followed below.

Calls of active or inactive are those of the source. The calls are words filed in the database; no cut-off is given here.

Assay [1] can be described thus: Binding affinity to oligonucleotide d(CGTACG)2 by UV-visible spectroscopy. In short, it runs like this:
(§1)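 Apparent DNA–drug binding constants measured by UV titration at 25 °C, read at λmax 376 nm. A 5.0 x 10^-? M aqueous drug stock was added in increasing amounts to a 1.0 x 10^-5 M oligonucleotide solution.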

Assay [2] is described as follows: Binding affinity to oligonucleotide d(CGTACG)2 at [drug]/[DNA] ratio of 4 by NMR DOSY experiment. The gist of the method:
(§2)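 DOSY at 25 °C on the complex in D2O, 0.1 M NaCl, 10 mM phosphate, pH 6.7, with drug at 5.4 mM. Gradient pulse 1.5 ms, 64 increments. Molecular mass was read from a calibration curve of diffusion standards from glucose up to trypsin (Mr 180–23,500).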

A short description of assay [3]: Binding affinity to oligonucleotide d(CGTATACG)2 by UV-visible spectroscopy. In short, it runs like this:
as §1

A short description of assay [4]: Binding affinity to oligonucleotide d(ATGCGCAT)2 by UV-visible spectroscopy. In short, it runs like this: as §1
Assay [5] is described as follows: Binding affinity to oligonucleotide d(CGTACG)2 at [drug]/[DNA] ratio of 4 by NMR spectroscopy. In short, it runs like this:
(§3)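 1H NMR titration at 600 MHz. A drug stock (23.4 mM) was added in increasing amounts to oligonucleotide up to R = [2]/[DNA] = 4.0. An inverse titration added DNA to 0.2 mM drug. Conditions were D2O, 10 mM phosphate, 0.1 M NaCl, pH 6.7, 25 °C. Shifts were referenced to external DSS.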

Assay [6] can be described thus: Binding affinity to oligonucleotide d(CGTACG)2 at [drug]/[DNA] ratio of 1 by NMR spectroscopy. The gist of the method: as §3
A short description of assay [7]: Binding affinity to oligonucleotide d(CGTACG)2 at [drug]/[DNA] ratio of 3 by NMR DOSY experiment. In short, it runs like this: as §2
Assay [8] can be described thus: Binding affinity to oligonucleotide d(CGTACG)2 by single diffusion coefficient experiment. In short, it runs like this: as §2
The nature of assay [9]: Binding affinity to oligonucleotide d(CGTACG)2 assessed as intercalation by single diffusion coefficient experiment. The gist of the method: as §2
A short description of assay [10]: Binding affinity to oligonucleotide d(CGTACG)2 at [drug]/[DNA] ratio of 2 by NOESY experiment. The gist of the method: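 Phase-sensitive NOESY (TPPI) run at 25 °C in D2O and 15 °C in H2O/D2O 90:10. Sample was complex at R = 2 in 10 mM phosphate pH 6.7 with 100 mM NaCl. Mixing time 300 ms, 2K x 512 FIDs, 1.5 s recycle delay, 80 scans. Ligand–DNA NOEs were treated as transferred NOEs.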

Take `Cc1cc(=O)c2ccc3c(c2o1)C(=O)c1c(OCCN(C)C)cccc1C3=O`: the K in [1] was 4 ×10³ /M; in assay [3] it was 1 ×10³ /M; in assay [4], 6 ×10³ /M. The outcome in [2], in assay [5], in assay [6], in [7], in assay [8] and in [9] was Active. Moreover, the result in [10] was Active.
